ChEMBL document CHEMBL3997850 (ACS Med Chem Lett, 2017)

How the values were obtained:
[1] = Oral bioavailability in rat at 5 mg/kg by LC/MS/MS analysis; type: ADME, organism-based; settings: in vivo
Outline: (§1)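 Male rats, 5 mg/kg IV in 10% DMAC/saline or 5 mg/kg oral in 0.5% aqueous methylcellulose. Plasma (EDTA) sampled pre-dose to 24 h. Quantified by acetonitrile precipitation and LC/MS/MS (2–10000 nM range, 0.1 mL). Non-compartmental analysis of concentration–time data.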

Cytochrome P450 2C9 = Cytochrome P450 2C9 (Homo sapiens, UniProt P11712); assay: Inhibition of recombinant human CYP2C9 assessed as decrease in hydroxylation of 7-methoxy-4-(trifluoromethyl)-coumarin by fluorimetric method; type: ADME; settings: recombinant enzyme
Outline: (§2)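 Recombinant human isozymes with substrate at Km concentration: CYP2C9 with 7-methoxy-4-(trifluoromethyl)coumarin, CYP2D6 with 7-methoxy-4-methylcoumarin. Hydroxylation read fluorimetrically, inhibitor 0–25 µM.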

Cytochrome P450 2D6 = Cytochrome P450 2D6 (Homo sapiens, UniProt P10635); assay: Inhibition of recombinant human CYP2D6 assessed as decrease in hydroxylation of 7-methoxy-4-methylcoumarin by fluorimetric method; type: ADME; settings: recombinant enzyme; outline: as §2
[2] = Half life in rat at 5 mg/kg, po by LC/MS/MS analysis; type: ADME, organism-based; settings: in vivo; outline: as §1
[3] = Volume of distribution at steady state in rat at 5 mg/kg, iv or 5 mg/kg, po by LC/MS/MS analysis; type: ADME, organism-based; settings: in vivo, read-out: Vdss; outline: as §1
Cytochrome P450 2C8 = target: T1, Cytochrome P450 2C8 (Homo sapiens, UniProt P10632); assay: Inhibition of recombinant human CYP2C8 assessed as decrease in conversion of dibenzylfluoresein to fluorescein by fluorimetric method; type: ADME; settings: recombinant enzyme
T1 sequence (P10632 whole entry): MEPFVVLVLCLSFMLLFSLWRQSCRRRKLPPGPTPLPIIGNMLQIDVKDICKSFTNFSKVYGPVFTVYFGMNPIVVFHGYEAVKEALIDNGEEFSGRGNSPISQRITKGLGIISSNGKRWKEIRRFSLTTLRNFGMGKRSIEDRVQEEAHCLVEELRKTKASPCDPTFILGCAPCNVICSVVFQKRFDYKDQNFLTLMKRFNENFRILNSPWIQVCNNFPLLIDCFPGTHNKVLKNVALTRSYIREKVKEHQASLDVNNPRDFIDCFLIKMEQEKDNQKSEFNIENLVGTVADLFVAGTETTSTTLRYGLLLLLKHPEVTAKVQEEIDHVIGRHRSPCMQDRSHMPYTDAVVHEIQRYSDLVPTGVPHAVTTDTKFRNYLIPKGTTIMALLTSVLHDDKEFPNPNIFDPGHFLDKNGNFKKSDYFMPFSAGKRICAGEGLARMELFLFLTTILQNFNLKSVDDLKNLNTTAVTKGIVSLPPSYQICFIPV
Outline: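 Recombinant human CYP2C8; dibenzylfluorescein at Km concentration converted to fluorescein, measured fluorimetrically. Inhibitor range 0–25 µM.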

Canis familiaris = assay: AUC in beagle dog at 5 mg/kg, iv or 10 mg/kg, po by LC/MS/MS analysis; type: ADME, organism-based, Canis lupus familiaris; settings: in vivo
Outline: (§3)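 Male beagle dogs dosed 5 mg/kg IV in 10% DMAC in saline or 10 mg/kg oral in 5% DMAC in 0.5% methylcellulose. EDTA blood taken from pre-dose to 24 h and spun to plasma. Plasma proteins precipitated with acetonitrile, then LC/MS/MS (linear 2–10000 nM, 0.1 mL plasma). Parameters derived by non-compartmental analysis.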

Mus musculus = assay: Toxicity in mouse assessed as effect on food consumption up to 2000 mg/kg/day after 28 days; type: organism-based; settings: in vivo, 672 h
[4] = Clearance in beagle dog at 5 mg/kg, iv or 10 mg/kg, po by LC/MS/MS analysis; type: ADME, organism-based, Canis lupus familiaris; settings: in vivo; outline: as §3
[5] = Clearance in rat at 5 mg/kg, iv or 5 mg/kg, po by LC/MS/MS analysis; type: ADME, organism-based; settings: in vivo; outline: as §1
[6] = AUC in mouse CT26 cells allografted immunocompetent Balb/c mouse model at 30 mg/kg, po by LC/MS/MS analysis; type: ADME, organism-based; settings: in vivo
Cytochrome P450 3A4 = Cytochrome P450 3A4 (Homo sapiens, UniProt P08684); assay: Inhibition of recombinant human CYP3A4 assessed as decrease in hydroxylation of 7-benzyloxy-4-trifluoromethyl-coumarin by fluorescence assay; type: ADME; settings: recombinant enzyme
Outline: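 Recombinant human CYP1A2 or CYP3A4 with 7-benzyloxy-4-trifluoromethyl-coumarin at Km concentration; hydroxylation read by fluorescence. Inhibitor tested at 0–25 µM.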

Chain of Cytochrome P450 2C9 (P11712 whole entry): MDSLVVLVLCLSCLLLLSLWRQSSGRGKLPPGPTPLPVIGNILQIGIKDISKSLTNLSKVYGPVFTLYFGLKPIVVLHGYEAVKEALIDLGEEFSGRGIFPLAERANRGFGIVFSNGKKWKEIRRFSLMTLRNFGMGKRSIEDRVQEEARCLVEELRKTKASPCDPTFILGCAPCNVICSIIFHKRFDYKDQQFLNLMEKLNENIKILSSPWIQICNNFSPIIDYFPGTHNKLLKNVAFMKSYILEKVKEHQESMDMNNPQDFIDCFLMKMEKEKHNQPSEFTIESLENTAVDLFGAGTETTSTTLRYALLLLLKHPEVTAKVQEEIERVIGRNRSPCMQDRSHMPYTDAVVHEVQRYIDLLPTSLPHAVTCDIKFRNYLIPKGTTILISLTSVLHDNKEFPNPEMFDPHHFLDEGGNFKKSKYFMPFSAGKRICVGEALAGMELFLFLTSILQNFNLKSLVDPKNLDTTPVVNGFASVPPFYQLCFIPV
Chain of Cytochrome P450 2D6 (P10635 whole entry): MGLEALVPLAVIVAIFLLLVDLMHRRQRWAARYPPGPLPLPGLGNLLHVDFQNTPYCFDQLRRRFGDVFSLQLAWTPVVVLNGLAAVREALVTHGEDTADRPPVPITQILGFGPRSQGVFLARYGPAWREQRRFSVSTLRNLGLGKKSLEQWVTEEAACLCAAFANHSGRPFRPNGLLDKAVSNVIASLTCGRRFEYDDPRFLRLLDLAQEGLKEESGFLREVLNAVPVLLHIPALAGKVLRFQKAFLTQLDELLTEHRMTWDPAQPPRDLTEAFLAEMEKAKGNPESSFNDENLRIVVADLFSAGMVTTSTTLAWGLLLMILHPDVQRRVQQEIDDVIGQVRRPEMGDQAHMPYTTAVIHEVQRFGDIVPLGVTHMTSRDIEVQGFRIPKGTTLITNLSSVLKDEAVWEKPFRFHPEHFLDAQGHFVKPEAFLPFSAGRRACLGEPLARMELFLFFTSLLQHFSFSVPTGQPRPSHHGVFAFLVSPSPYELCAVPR
Chain of Cytochrome P450 3A4 (P08684 whole entry): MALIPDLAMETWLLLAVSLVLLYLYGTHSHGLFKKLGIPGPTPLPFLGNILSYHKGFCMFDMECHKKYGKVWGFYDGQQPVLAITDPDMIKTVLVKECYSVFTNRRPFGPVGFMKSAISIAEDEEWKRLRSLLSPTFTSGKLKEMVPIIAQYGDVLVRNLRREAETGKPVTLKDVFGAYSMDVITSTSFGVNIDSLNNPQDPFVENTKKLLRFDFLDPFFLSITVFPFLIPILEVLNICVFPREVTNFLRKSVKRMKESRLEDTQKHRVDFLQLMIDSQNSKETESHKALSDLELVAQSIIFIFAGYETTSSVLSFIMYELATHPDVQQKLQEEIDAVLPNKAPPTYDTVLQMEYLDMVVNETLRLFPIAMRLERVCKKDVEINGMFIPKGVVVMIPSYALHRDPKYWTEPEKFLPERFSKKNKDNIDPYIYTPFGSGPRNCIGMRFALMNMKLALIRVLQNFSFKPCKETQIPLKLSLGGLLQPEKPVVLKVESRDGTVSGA

bioavailability [1]: 11% | inhibition (INH) (Cytochrome P450 2C9): Not Active | inhibition (INH) (Cytochrome P450 2D6): Not Active | half-life [2]: 132 min | Vd [3]: 2 L/kg | inhibition (INH) (Cytochrome P450 2C8): Not Active | AUC (Canis familiaris): 29 µM·h | clearance [4]: 8.33 mL/min/kg | clearance [5]: 18.3 mL/min/kg | AUC [6]: 15 µM·h | inhibition (INH) (Cytochrome P450 3A4): Not Active
SMILES: NS(=O)(=O)NCCNc1nonc1C(=NO)Nc1ccc(F)c(Br)c1 [EPACADOSTAT]
Activity (Mus musculus): Non-Toxic
